Assay results from ChEMBL document CHEMBL4706487, “Antitumor agents 7. Synthesis, antiproliferative activity and molecular modeling of new l-lysine-conjugated pyridophenoxazinones as potent DNA-binding ligands and topoisomerase IIα inhibitors” (Eur J Med Chem, 2020).
Activity calls are given as the source filed them. No cut-off for these calls is given here. Starred links: 1 amine or outer side, 2 acyl side, 3 side chain; linkers in the order of their positions; H or OH if unused. Positions of bridges follow the written chain, without caps; N, C: chain ends. Non-standard residues stand in square brackets, D forms with d. Residues, ends and D or L forms follow the SMILES beside them. Chains are numbered I, II in the order given. Actinocin(1to9) = Cc1c2oc3c(C)ccc(C(=O)[*:2])c3nc-2c(C(=O)[*:1])c(N)c1=O; NMeV = CN[C@H](C(=O)O)C(C)C; Sar = CNCC(=O)O

What was measured:
G-361 = assay: Antiproliferative activity against human G-361 cells assessed as cell viability measured after 4 days by MTT assay; type: functional, cell-based; conditions: G-361, 96 h
Summary of the method: (§1)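 Leukemia/lymphoma cells (RPMI 1640, 10% FCS) resuspended at 1 × 10⁵ cells/mL with serial drug dilutions and read by MTT after 96 h at 37 °C. Solid-tumor cells (own media, 10% FCS) were seeded at 5 × 10⁴ cells/mL, allowed 16 h to adhere, then dosed and read by MTT 4 days later. IC50 was derived by linear regression of growth as % of untreated controls.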

SK-MEL-28 = assay: Antiproliferative activity against human SKMEL-28 cells assessed as cell viability measured after 4 days by MTT assay; type: functional, cell-based; conditions: SK-MEL-28, 96 h; summary of the method: as §1
HT-29 = assay: Antiproliferative activity against human HT-29 cells assessed as cell viability measured after 4 days by MTT assay; type: functional, cell-based; conditions: HT-29, 96 h; summary of the method: as §1
ACHN = assay: Antiproliferative activity against human ACHN cells assessed as cell viability measured after 4 days by MTT assay; type: functional, cell-based; conditions: 96 h; summary of the method: as §1
CCRF-SB = assay: Antiproliferative activity against human CCRF-SB cells assessed as cell viability measured after 4 days by MTT assay; type: functional, cell-based; conditions: 96 h; summary of the method: as §1
MCF7 = assay: Antiproliferative activity against human MCF7 cells assessed as cell viability measured after 4 days by MTT assay; type: functional, cell-based; conditions: MCF7, 96 h; summary of the method: as §1
CCRF-CEM = assay: Antiproliferative activity against human CCRF-CEM cells assessed as cell viability measured after 4 days by MTT assay; type: functional, cell-based; conditions: 96 h; summary of the method: as §1
MT4 = assay: Antiproliferative activity against human MT-4 cells assessed as cell viability measured after 4 days by MTT assay; type: functional, cell-based; conditions: MT4, 96 h; summary of the method: as §1
HeLa = assay: Antiproliferative activity against human HeLa cells assessed as cell viability measured after 4 days by MTT assay; type: functional, cell-based; conditions: 96 h
Summary of the method: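 Solid-tumor cells (own media, 10% FCS) were seeded at 5 × 10⁴ cells/mL, allowed 16 h to adhere, then dosed and read by MTT 4 days later. IC50 was derived by linear regression of growth as % of untreated controls.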

Calf thymus DNA [1] = assay: Binding affinity to calf thymus DNA assessed as hypochromism by UV-vis spectroscopy; conditions: Bos taurus
DNA = assay: Binding affinity at Escherichia coli pBR322 DNA assessed as unwinding of supercoiled DNA at 10 uM incubated for 10 mins in presence of human topoisomerase 1 by agarose gel based electrophoresis; type: nucleic-acid assay
Summary of the method: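 Intercalation assay with relaxed pBR322 (300 ng) and 2 units human Topo I in 50 mM Tris-HCl pH 7.5, 2.5 mM MgCl₂, 0.5 mM DTT and 50 µg/mL BSA, run 10 min at 37 °C. Stopped by phenol/chloroform/isoamyl alcohol extraction. Products run on 1.2% agarose in TAE, 2 V/cm for 15 h, then EtBr-stained. EtBr served as control; three independent experiments.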

Calf thymus DNA [2] = assay: Binding affinity to calf thymus DNA assessed as red shift by UV-vis spectroscopy; type: nucleic-acid assay; parameters: unit not given here; conditions: Bos taurus
Summary of the method: (§2)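 ctDNA held at 0.2 mM in phosphate buffer pH 7 and titrated with drug from […]. UV-vis spectra recorded in a 1 cm quartz cuvette. Binding constant was taken by the mole-ratio method from optical density changes at 260 nm, using a double reciprocal plot.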

Calf thymus DNA [3] = assay: Binding affinity to calf thymus DNA assessed as isosbestic point by UV-vis spectroscopy; type: nucleic-acid assay; conditions: Bos taurus; summary of the method: as §2
Calf thymus DNA [4] = assay: Binding affinity to calf thymus DNA assessed as lamda max by UV-vis spectroscopy; type: nucleic-acid assay; conditions: Bos taurus; summary of the method: as §2

SMILES	IC50 (SK-MEL-28)	IC50 (HT-29)	IC50 (ACHN)	IC50 (CCRF-SB)	IC50 (MCF7)	IC50 (CCRF-CEM)	IC50 (HeLa)	Activity (Calf thymus DNA [1])	Activity (DNA)	Activity (Calf thymus DNA [2])	Activity (Calf thymus DNA [3])	Activity (Calf thymus DNA [4])	IC50 (G-361)	IC50 (MT4)
Cc1c2oc3c(C)ccc(C(=O)N[C@@H]4C(=O)N[C@H](C(C)C)C(=O)N5CCC[C@H]5C(=O)N(C)CC(=O)N(C)[C@@H](C(C)C)C(=O)O[C@@H]4C)c3nc-2c(C(=O)N[C@@H]2C(=O)N[C@H](C(C)C)C(=O)N3CCC[C@H]3C(=O)N(C)CC(=O)N(C)[C@@H](C(C)C)C(=O)O[C@@H]2C)c(N)c1=O [DACTINOMYCIN] (I: T[dV]P[Sar][NMeV] / II: T[dV]P[Sar][NMeV]; ester I:1-I:C, II:1-II:C; linker I:N-II:N via Actinocin(1to9))	–	–	–	–	–	–	–	–	–	–	–	–	6 nM	–
O=c1cc2oc3ccccc3nc-2c2ncccc12	400 nM	380 nM	230 nM	150 nM	370 nM	90 nM	150 nM	–	–	–	–	–	450 nM	180 nM
COc1cc([C@@H]2c3cc4c(cc3[C@@H](O[C@@H]3O[C@@H]5CO[C@@H](C)O[C@H]5[C@H](O)[C@H]3O)[C@H]3COC(=O)[C@H]23)OCO4)cc(OC)c1O [ETOPOSIDE]	1100 nM	–	–	–	–	–	3000 nM	–	–	–	–	–	2300 nM	–
NCCCC[C@H](NC(=O)c1ccc2oc3cc(=O)c4ncccc4c-3nc2c1)C(=O)O	120 nM	80 nM	100 nM	120 nM	100 nM	100 nM	80 nM	30%	Active	440	343 nm	437	60 nM	90 nM

Now from value to compound, other results behind:

IC50 (SK-MEL-28)	IC50 (HT-29)	IC50 (ACHN)	IC50 (CCRF-SB)	IC50 (MCF7)	IC50 (CCRF-CEM)	IC50 (HeLa)	Activity (Calf thymus DNA [1])	Activity (DNA)	Activity (Calf thymus DNA [2])	Activity (Calf thymus DNA [3])	Activity (Calf thymus DNA [4])	SMILES	IC50 (G-361)	IC50 (MT4)
40 nM	20 nM	50 nM	80 nM	60 nM	40 nM	50 nM	39%	Active	440	310 nm	436	N[C@@H](CCCCNC(=O)c1ccc2oc3cc(=O)c4ncccc4c-3nc2c1)C(=O)O	20 nM	90 nM
100 nM	120 nM	100 nM	100 nM	120 nM	150 nM	150 nM	17%	–	446	275 nm	441	N[C@@H](CCCCNC(=O)c1ccc2oc3cc(=O)c4cccnc4c-3nc2c1)C(=O)O	30 nM	150 nM
